Data from ChEMBL document CHEMBL1148547, “The structure-activity relationships of mansonone F, a potent anti-MRSA sesquiterpenoid quinone: SAR studies on the C6 and C9 analogs” (2006).
Values after ≈ are worked out from the molar mass of the structure shown.

Tests used:
Format in all cases: functional
Staphylococcus aureus [1] = test: Antibacterial activity against methicillin-resistant Staphylococcus aureus
How it was run: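 Agar dilution MIC on Mueller–Hinton agar, run per the NCCLS procedure. Test organisms were clinical isolates collected from Seoul hospitals between 1997 and 1999 and stored at -70 °C until use.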

Micrococcus luteus [2] = test: Antibacterial activity against Micrococcus luteus ATCC 9341
How it was run: (§1)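 MIC by agar dilution on Mueller–Hinton agar, following the NCCLS procedure.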

Staphylococcus aureus [3] = test: Antibacterial activity against Staphylococcus aureus ATCC 25923; how it was run: as §1
[4] = system: Staphylococcus epidermidis; test: Antibacterial activity against Staphylococcus epidermidis ATCC 12228; how it was run: as §1
Bacillus cereus = test: Antibacterial activity against Bacillus cereus ATCC 27348; how it was run: as §1
Klebsiella pneumoniae = test: Antibacterial activity against Klebsiella pneumoniae ATCC 10031; how it was run: as §1
Bacillus subtilis = test: Antibacterial activity against Bacillus subtilis ATCC 6633; how it was run: as §1
Micrococcus luteus [5] = test: Antibacterial activity against Micrococcus luteus ATCC 10240; how it was run: as §1
Staphylococcus aureus [6] = test: Antibacterial activity against Staphylococcus aureus ATCC 29213; how it was run: as §1
Staphylococcus aureus [7] = test: Antibacterial activity against Staphylococcus aureus ATCC 6538P; how it was run: as §1
Staphylococcus aureus [8] = test: Antibacterial activity against Staphylococcus aureus; how it was run: as §1

SMILES	MIC50 (Staphylococcus aureus [1]) [µg/mL]	MIC90 (Staphylococcus aureus [1]) [µg/mL]	also measured
CCCCCCc1ccc2c3c1C(=O)C(=O)C(C)=C3OC=C2C	8 (≈ 25.8 µM)	16 (≈ 51.5 µM)	
CN[C@H](CC(C)C)C(=O)N[C@H]1C(=O)N[C@@H](CC(N)=O)C(=O)N[C@H]2C(=O)N[C@H]3C(=O)N[C@H](C(=O)N[C@H](C(=O)O)c4cc(O)cc(O)c4-c4cc3ccc4O)[C@H](O)c3ccc(c(Cl)c3)Oc3cc2cc(c3O[C@@H]2O[C@H](CO)[C@@H](O)[C@H](O)[C@H]2O[C@H]2C[C@](C)(N)[C@H](O)[C@H](C)O2)Oc2ccc(cc2Cl)[C@H]1O [VANCOMYCIN]	2 (≈ 1.38 µM)	2 (≈ 1.38 µM)	MIC (Micrococcus luteus [2]): 8 µg/mL (≈ 5.52 µM); MIC (Staphylococcus aureus [3]): 8 µg/mL (≈ 5.52 µM); MIC [4]: 8 µg/mL (≈ 5.52 µM); MIC (Bacillus cereus): 4 µg/mL (≈ 2.76 µM); MIC (Klebsiella pneumoniae): > 32 µg/mL; MIC (Bacillus subtilis): 0.5 µg/mL (≈ 0.345 µM); MIC (Micrococcus luteus [5]): 4 µg/mL (≈ 2.76 µM)
CC1=COC2=C(C)C(=O)C(=O)c3cccc1c32	8 (≈ 35.4 µM)	8 (≈ 35.4 µM)	
CCC1=C2OC=C(C)c3ccc(C)c(c32)C(=O)C1=O	16 (≈ 62.9 µM)	> 32	
CCc1ccc2c3c1C(=O)C(=O)C(C)=C3OC=C2C	8 (≈ 31.5 µM)	16 (≈ 62.9 µM)	
CC1=COC2=CC(=O)C(=O)c3c(C)ccc1c32	8 (≈ 35.4 µM)	16 (≈ 70.7 µM)	
CC1=COC2=CC(=O)C(=O)c3cccc1c32	> 32	> 32	
CC1=COC2=C(CBr)C(=O)C(=O)c3c(C)ccc1c32	16 (≈ 50.1 µM)	16 (≈ 50.1 µM)	
CCCCc1ccc2c3c1C(=O)C(=O)C(C)=C3OC=C2C	0.5 (≈ 1.77 µM)	0.5 (≈ 1.77 µM)	MIC (Micrococcus luteus [2]): 0.25 µg/mL (≈ 0.885 µM); MIC (Staphylococcus aureus [3]): 0.25 µg/mL (≈ 0.885 µM); MIC [4]: 0.25 µg/mL (≈ 0.885 µM); MIC (Bacillus cereus): 1 µg/mL (≈ 3.54 µM); MIC (Staphylococcus aureus [6]): 0.25 µg/mL (≈ 0.885 µM); MIC (Staphylococcus aureus [7]): 0.25 µg/mL (≈ 0.885 µM); MIC (Klebsiella pneumoniae): 2 µg/mL (≈ 7.08 µM); MIC (Staphylococcus aureus [8]; Smith): 0.25 µg/mL (≈ 0.885 µM); MIC (Staphylococcus aureus [8]; TMS 33): 0.5 µg/mL (≈ 1.77 µM); MIC (Staphylococcus aureus [8]; TMS 64): 0.25 µg/mL (≈ 0.885 µM); MIC (Staphylococcus aureus [8]; TMS 417): 0.25 µg/mL (≈ 0.885 µM); MIC (Bacillus subtilis): 0.5 µg/mL (≈ 1.77 µM); MIC (Micrococcus luteus [5]): 0.25 µg/mL (≈ 0.885 µM)
CC1=COC2=C(C)C(=O)C(=O)c3c(C)ccc1c32 [MANSONONE F]	2 (≈ 8.32 µM)	4 (≈ 16.6 µM)	MIC (Micrococcus luteus [2]): 1 µg/mL (≈ 4.16 µM); MIC (Staphylococcus aureus [3]): 1 µg/mL (≈ 4.16 µM); MIC [4]: 0.5 µg/mL (≈ 2.08 µM); MIC (Bacillus cereus): 4 µg/mL (≈ 16.6 µM); MIC (Staphylococcus aureus [6]): 4 µg/mL (≈ 16.6 µM); MIC (Staphylococcus aureus [7]): 4 µg/mL (≈ 16.6 µM); MIC (Klebsiella pneumoniae): 8 µg/mL (≈ 33.3 µM); MIC (Staphylococcus aureus [8]; Smith): 4 µg/mL (≈ 16.6 µM); MIC (Staphylococcus aureus [8]; TMS 33): 8 µg/mL (≈ 33.3 µM); MIC (Staphylococcus aureus [8]; TMS 64): 8 µg/mL (≈ 33.3 µM); MIC (Staphylococcus aureus [8]; TMS 417): 4 µg/mL (≈ 16.6 µM); MIC (Bacillus subtilis): 2 µg/mL (≈ 8.32 µM); MIC (Micrococcus luteus [5]): 1 µg/mL (≈ 4.16 µM)
CC(=O)C1=C2OC=C(C)c3ccc(C)c(c32)C(=O)C1=O	16 (≈ 59.6 µM)	32 (≈ 119 µM)	
CC1=COC2=C(C)C(=O)C(=O)c3c(CCC(C)C)ccc1c32	8 (≈ 27 µM)	16 (≈ 54 µM)	
CCCc1ccc2c3c1C(=O)C(=O)C(C)=C3OC=C2C	1 (≈ 3.73 µM)	4 (≈ 14.9 µM)	
CC1=COC2=C(C)C(=O)C(=O)c3c(C(C)C)ccc1c32	4 (≈ 14.9 µM)	16 (≈ 59.6 µM)	
COC(=O)c1ccc2c3c1C(=O)C(=O)C(C)=C3OC=C2C	16 (≈ 56.3 µM)	16 (≈ 56.3 µM)	
COc1ccc2c3c1C(=O)C(=O)C(C)=C3OC=C2C	8 (≈ 31.2 µM)	8 (≈ 31.2 µM)	
CCCC1=C2OC=C(C)c3ccc(C)c(c32)C(=O)C1=O	4 (≈ 14.9 µM)	8 (≈ 29.8 µM)	
COC(=O)C1=C2OC=C(C)c3ccc(C)c(c32)C(=O)C1=O	16 (≈ 56.3 µM)	32 (≈ 113 µM)	
CCCCCc1ccc2c3c1C(=O)C(=O)C(C)=C3OC=C2C	4 (≈ 13.5 µM)	8 (≈ 27 µM)	
CC1=COC2=C(Br)C(=O)C(=O)c3c(C)ccc1c32	8 (≈ 26.2 µM)	16 (≈ 52.4 µM)	
